Test system: Streptomyces canarius L-glutaminase
Test: ammonia release, Lineweaver-Burk plot
Format: biochemical
Conditions: read-out: Km (mmol ^-1); 10-100 mM substrate
In short: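 Purified enzyme (ammonium sulphate 50-80% cut, dialysis, DEAE-cellulose; 132.2 U/mg protein) in potassium phosphate buffer pH 8 with L-glutamine, L-asparagine or L-aspartic acid, each separately at 10-100 mM, under standard assay conditions. Deaminating activity read as liberated NH3, expressed as µmol per min per mg protein. Km and Vmax from Lineweaver-Burk fit of 1/S versus 1/activity.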

| SMILES | Km |
| --- | --- |
| NC(=O)C[C@H](N)C(=O)O [L-asparagine] | 137 µM |
| NC(=O)CC[C@H](N)C(=O)O [L-glutamine] | 129 µM |
| N[C@@H](CC(=O)O)C(=O)O [L-aspartic acid] | 5380 µM |
